Experimental data: ChEMBL document CHEMBL4334458, “Design, synthesis and antibacterial evaluation of novel 15-membered 11a-azahomoclarithromycin derivatives with the 1, 2, 3-triazole side chain” (Eur J Med Chem, 2019)
≈ marks a conversion by molar mass, not a printed value.

Assays:
Type in all cases: functional
Staphylococcus aureus [1] = assay: Antibacterial activity against erythromycin-susceptible Staphylococcus aureus ATCC 25923 incubated for 24 hrs by broth dilution method; conditions: ATCC 25923, 24 h
How it was run: (§1)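 CLSI broth microdilution in cation-adjusted Mueller-Hinton broth. Twofold dilutions spanned 0.25–128 or 0.5–256 µg/mL, with CAM and AZM as controls. Log-phase bacteria were added and incubated 24 h at 37 °C. MIC was read by turbidity as the concentration of the last clear well.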

Streptococcus pyogenes [2] = assay: Antibacterial activity against erythromycin-susceptible Streptococcus pyogenes 1 clinical isolate incubated for 24 hrs by broth dilution method; how it was run: as §1
Escherichia coli = assay: Antibacterial activity against penicillin-susceptible Escherichia coli ATCC 25922 incubated for 24 hrs by broth dilution method; conditions: ATCC 25922, 24 h; how it was run: as §1
Pseudomonas aeruginosa = assay: Antibacterial activity against penicillin-susceptible Pseudomonas aeruginosa ATCC 27853 incubated for 24 hrs by broth dilution method; conditions: ATCC 27853, 24 h; how it was run: as §1
Bacillus subtilis = assay: Antibacterial activity against penicillin-susceptible Bacillus subtilis ATCC 9372 incubated for 24 hrs by broth dilution method; conditions: ATCC 9372, 24 h; how it was run: as §1
Staphylococcus aureus [3] = assay: Antibacterial activity against penicillin-resistant Staphylococcus aureus ATCC 31007 incubated for 24 hrs by broth dilution method; conditions: ATCC 31007, 24 h
Staphylococcus aureus [4] = assay: Antibacterial activity against methicillin-resistant Staphylococcus aureus ATCC 43300 incubated for 24 hrs by broth dilution method; conditions: ATCC 43300, 24 h
Streptococcus pneumoniae [5] = assay: Antibacterial activity against erythromycin-resistant Streptococcus pneumoniae B1 expressing the ermB incubated for 24 hrs by broth dilution method
Streptococcus pneumoniae [6] = assay: Antibacterial activity against erythromycin-resistant Streptococcus pneumoniae AB11 expressing the ermB and mefA incubated for 24 hrs by broth dilution method
Streptococcus pyogenes [7] = assay: Antibacterial activity against erythromycin-resistant Streptococcus pyogenes 2 clinical isolate incubated for 24 hrs by broth dilution method
Staphylococcus aureus [8] = assay: Ratio of MIC for CAM to MIC for test compound for antibacterial activity against penicillin-resistant Staphylococcus aureus ATCC 31007 incubated for 24 hrs by broth dilution method
How it was run: (§2)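 Ratio of clarithromycin MIC to compound MIC. Both MICs come from CLSI broth microdilution in cation-adjusted Mueller-Hinton broth with 2-fold dilutions, log-phase inoculum and 24 h at 37 °C, read by turbidity as the last clear well.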

Streptococcus pneumoniae [9] = assay: Ratio of MIC for CAM to MIC for test compound for antibacterial activity against erythromycin-resistant Streptococcus pneumoniae AB11 expressing the ermB and mefA incubated for 24 hrs by broth dilution method; how it was run: as §2
Streptococcus pyogenes [10] = assay: Ratio of MIC for CAM to MIC for test compound for antibacterial activity against erythromycin-resistant Streptococcus pyogenes 2 clinical isolate incubated for 24 hrs by broth dilution method; how it was run: as §2

| Structure (SMILES) | MIC (Staphylococcus aureus [1]) [µg/mL] | MIC (Streptococcus pyogenes [2]) [µg/mL] | MIC (Escherichia coli) [µg/mL] | MIC (Pseudomonas aeruginosa) [µg/mL] | MIC (Bacillus subtilis) [µg/mL] | MIC (Staphylococcus aureus [3]) [µg/mL] | MIC (Staphylococcus aureus [4]) [µg/mL] | MIC (Streptococcus pneumoniae [5]) [µg/mL] | MIC (Streptococcus pneumoniae [6]) [µg/mL] | MIC (Streptococcus pyogenes [7]) [µg/mL] | Ratio (Staphylococcus aureus [8]) | Ratio (Streptococcus pneumoniae [9]) | Ratio (Streptococcus pyogenes [10]) |
| --- | --- | --- | --- | --- | --- | --- | --- | --- | --- | --- | --- | --- | --- |
| CO[C@]1(C)C[C@@H](C)[C@H](O)[C@H](C)CN(C)[C@@H](Cn2cc(-c3ccc(F)cc3)nn2)COC(=O)[C@H](C)[C@@H](O[C@H]2C[C@@](C)(OC)[C@@H](O)[C@H](C)O2)[C@H](C)[C@H]1O[C@@H]1O[C@H](C)C[C@H](N(C)C)[C@H]1O | 64 (≈ 72.7 µM) | 16 (≈ 18.2 µM) | > 128 | > 128 | 32 (≈ 36.4 µM) | 128 (≈ 145 µM) | 128 (≈ 145 µM) | 256 (≈ 291 µM) | 128 (≈ 145 µM) | 128 (≈ 145 µM) |  |  |  |
| CCCCc1ccc(-c2cn(C[C@H]3CN(C)C[C@@H](C)[C@@H](O)[C@H](C)C[C@@](C)(OC)[C@H](O[C@@H]4O[C@H](C)C[C@H](N(C)C)[C@H]4O)[C@@H](C)[C@H](O[C@H]4C[C@@](C)(OC)[C@@H](O)[C@H](C)O4)[C@@H](C)C(=O)O3)nn2)cc1 | 1 (≈ 1.09 µM) | 0.06 (≈ 0.0653 µM) | 128 (≈ 139 µM) | 64 (≈ 69.7 µM) | 1 (≈ 1.09 µM) | 32 (≈ 34.8 µM) | 16 (≈ 17.4 µM) | 16 (≈ 17.4 µM) | 32 (≈ 34.8 µM) | 16 (≈ 17.4 µM) |  |  |  |
| CO[C@]1(C)C[C@@H](C)[C@H](O)[C@H](C)CN(C)C[C@@H](COCc2cn(-c3ccccc3)nn2)OC(=O)[C@H](C)[C@@H](O[C@H]2C[C@@](C)(OC)[C@@H](O)[C@H](C)O2)[C@H](C)[C@H]1O[C@@H]1O[C@H](C)C[C@H](N(C)C)[C@H]1O | 1 (≈ 1.12 µM) | 1 (≈ 1.12 µM) | 128 (≈ 143 µM) | 128 (≈ 143 µM) | 1 (≈ 1.12 µM) | > 256 | 256 (≈ 287 µM) | 256 (≈ 287 µM) | 64 (≈ 71.7 µM) | 64 (≈ 71.7 µM) |  |  |  |
| CO[C@]1(C)C[C@@H](C)[C@H](O)[C@H](C)CN(C)C[C@H](COCc2cn(-c3ccc(OC(F)(F)F)cc3)nn2)OC(=O)[C@H](C)[C@@H](O[C@H]2C[C@@](C)(OC)[C@@H](O)[C@H](C)O2)[C@H](C)[C@H]1O[C@@H]1O[C@H](C)C[C@H](N(C)C)[C@H]1O | 2 (≈ 2.05 µM) | 2 (≈ 2.05 µM) | 64 (≈ 65.6 µM) | 16 (≈ 16.4 µM) | 1 (≈ 1.02 µM) | 128 (≈ 131 µM) | 128 (≈ 131 µM) | 128 (≈ 131 µM) | 32 (≈ 32.8 µM) | 32 (≈ 32.8 µM) |  |  |  |
| CO[C@]1(C)C[C@@H](C)[C@H](O)[C@H](C)CN(C)C[C@H](Cn2cc(-c3ccccc3)nn2)OC(=O)[C@H](C)[C@@H](O[C@H]2C[C@@](C)(OC)[C@@H](O)[C@H](C)O2)[C@H](C)[C@H]1O[C@@H]1O[C@H](C)C[C@H](N(C)C)[C@H]1O | 1 (≈ 1.16 µM) | 0.12 (≈ 0.139 µM) | 32 (≈ 37.1 µM) | 64 (≈ 74.2 µM) | 1 (≈ 1.16 µM) | 256 (≈ 297 µM) | 256 (≈ 297 µM) | 256 (≈ 297 µM) | 128 (≈ 148 µM) | 128 (≈ 148 µM) |  |  |  |
| CO[C@]1(C)C[C@@H](C)[C@H](O)[C@H](C)CN(C)[C@@H](Cn2cc(-c3ccccc3)nn2)COC(=O)[C@H](C)[C@@H](O[C@H]2C[C@@](C)(OC)[C@@H](O)[C@H](C)O2)[C@H](C)[C@H]1O[C@@H]1O[C@H](C)C[C@H](N(C)C)[C@H]1O | 32 (≈ 37.1 µM) | 2 (≈ 2.32 µM) | > 128 | > 128 | 16 (≈ 18.6 µM) | 256 (≈ 297 µM) | 256 (≈ 297 µM) | 256 (≈ 297 µM) | 128 (≈ 148 µM) | 128 (≈ 148 µM) |  |  |  |
| CCCCc1ccc(-c2cn(C[C@H]3COC(=O)[C@H](C)[C@@H](O[C@H]4C[C@@](C)(OC)[C@@H](O)[C@H](C)O4)[C@H](C)[C@@H](O[C@@H]4O[C@H](C)C[C@H](N(C)C)[C@H]4O)[C@](C)(OC)C[C@@H](C)[C@H](O)[C@H](C)CN3C)nn2)cc1 | 16 (≈ 17.4 µM) | 4 (≈ 4.36 µM) | > 128 | > 128 | 8 (≈ 8.71 µM) | 16 (≈ 17.4 µM) | > 256 | > 256 | 16 (≈ 17.4 µM) | 16 (≈ 17.4 µM) | 8 - 16 | 8 - 16 | 8 - 16 |
| COc1ccc(-n2cc(COC[C@@H]3CN(C)C[C@@H](C)[C@@H](O)[C@H](C)C[C@@](C)(OC)[C@H](O[C@@H]4O[C@H](C)C[C@H](N(C)C)[C@H]4O)[C@@H](C)[C@H](O[C@H]4C[C@@](C)(OC)[C@@H](O)[C@H](C)O4)[C@@H](C)C(=O)O3)nn2)cc1 | 8 (≈ 8.68 µM) | 4 (≈ 4.34 µM) | 128 (≈ 139 µM) | 128 (≈ 139 µM) | 2 (≈ 2.17 µM) | 256 (≈ 278 µM) | 256 (≈ 278 µM) | 256 (≈ 278 µM) | 128 (≈ 139 µM) | 128 (≈ 139 µM) |  |  |  |
| CO[C@]1(C)C[C@@H](C)[C@H](O)[C@H](C)CN(C)C[C@@H](COCc2cn(-c3ccccn3)nn2)OC(=O)[C@H](C)[C@@H](O[C@H]2C[C@@](C)(OC)[C@@H](O)[C@H](C)O2)[C@H](C)[C@H]1O[C@@H]1O[C@H](C)C[C@H](N(C)C)[C@H]1O | 2 (≈ 2.24 µM) | 2 (≈ 2.24 µM) | 128 (≈ 143 µM) | 128 (≈ 143 µM) | 0.5 (≈ 0.56 µM) | > 256 | > 256 | > 256 | 128 (≈ 143 µM) | 128 (≈ 143 µM) |  |  |  |
| CO[C@]1(C)C[C@@H](C)[C@H](O)[C@H](C)CN(C)C[C@H](Cn2cc(-c3ccc(Cl)cc3)nn2)OC(=O)[C@H](C)[C@@H](O[C@H]2C[C@@](C)(OC)[C@@H](O)[C@H](C)O2)[C@H](C)[C@H]1O[C@@H]1O[C@H](C)C[C@H](N(C)C)[C@H]1O | 2 (≈ 2.23 µM) | 0.12 (≈ 0.134 µM) | 32 (≈ 35.7 µM) | 64 (≈ 71.4 µM) | 1 (≈ 1.12 µM) | 128 (≈ 143 µM) | 128 (≈ 143 µM) | 128 (≈ 143 µM) | 128 (≈ 143 µM) | 64 (≈ 71.4 µM) |  |  |  |
| COc1ccc(-c2cn(C[C@H]3CN(C)C[C@@H](C)[C@@H](O)[C@H](C)C[C@@](C)(OC)[C@H](O[C@@H]4O[C@H](C)C[C@H](N(C)C)[C@H]4O)[C@@H](C)[C@H](O[C@H]4C[C@@](C)(OC)[C@@H](O)[C@H](C)O4)[C@@H](C)C(=O)O3)nn2)cc1 | 1 (≈ 1.12 µM) | 0.12 (≈ 0.135 µM) | 32 (≈ 35.9 µM) | 64 (≈ 71.7 µM) | 1 (≈ 1.12 µM) | > 256 | > 256 | > 256 | 256 (≈ 287 µM) | 128 (≈ 143 µM) |  |  |  |
| CO[C@]1(C)C[C@@H](C)[C@H](O)[C@H](C)CN(C)C[C@@H](Cn2cc(-c3ccccn3)nn2)OC(=O)[C@H](C)[C@@H](O[C@H]2C[C@@](C)(OC)[C@@H](O)[C@H](C)O2)[C@H](C)[C@H]1O[C@@H]1O[C@H](C)C[C@H](N(C)C)[C@H]1O | 2 (≈ 2.32 µM) | 1 (≈ 1.16 µM) | 128 (≈ 148 µM) | 64 (≈ 74.2 µM) | 4 (≈ 4.63 µM) | > 256 | > 256 | 128 (≈ 148 µM) | 128 (≈ 148 µM) | 128 (≈ 148 µM) |  |  |  |
| COc1ccc(-c2cn(C[C@@H]3CN(C)C[C@@H](C)[C@@H](O)[C@H](C)C[C@@](C)(OC)[C@H](O[C@@H]4O[C@H](C)C[C@H](N(C)C)[C@H]4O)[C@@H](C)[C@H](O[C@H]4C[C@@](C)(OC)[C@@H](O)[C@H](C)O4)[C@@H](C)C(=O)O3)nn2)cc1 | 32 (≈ 35.9 µM) | 4 (≈ 4.48 µM) | > 128 | > 128 | 64 (≈ 71.7 µM) | 256 (≈ 287 µM) | 256 (≈ 287 µM) | 256 (≈ 287 µM) | 128 (≈ 143 µM) | 64 (≈ 71.7 µM) |  |  |  |
